Reference: ChEMBL document CHEMBL2150855, “Tocotrienamines and tocopheramines: reactions with radicals and metal ions” (Bioorg Med Chem, 2011)
Activity calls are given as the source filed them. The rule behind the calls is not given here.

Experiments:
Format in all cases: functional
[1] = Antioxidant activity assessed as ferric ion reducing power by FRAP method
Summary of the method: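 FRAP assay adapted for lipophilic antioxidants: Fe3+–TPTZ complex reduction in 300 mM acetate buffer, pH 3.6, at a 1:500 molar ratio of test compound to ferric ions. Data are mean ± SD of three series run in triplicate, with Student–Newman–Keuls post-hoc ANOVA (p<0.05).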

[2] = system: Radical scavenging activity; assay: Antioxidant activity assessed as DPPH free radical scavenging activity
[3] = Antioxidant activity assessed as ABTS+ free radical scavenging activity by TEAC assay
Summary of the method: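 TEAC assay measures reduction of the ABTS radical cation, with results expressed as Trolox equivalents. Data are mean ± SD of three series run in triplicate, with Student–Newman–Keuls post-hoc ANOVA (p<0.05).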

[4] = system: Radical scavenging activity; assay: Antioxidant activity assessed as rate constant for DPPH free radical scavenging activity by stopped flow spectroscopy
Summary of the method: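 Stopped-flow rapid mixing with diode-array photometer detection. Antioxidant stocks (ca. 2 mM) and DPPH (200 µM) prepared in ethanol; DPPH (200 µM) in acetonitrile also used. Starting antioxidant concentration after mixing is half the stock. Second-order rate constant derived from the kinetics.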

[5] = Antioxidant activity assessed as formation of DPPH breakdown product at 0.5 mM incubated for 20 mins by HPLC
Summary of the method: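 Aerobic DPPH (0.5 mM) mixed with test compound (0.5 mM) and incubated 20 min at room temperature. Reaction products analysed by HPLC, taking the peak area of the product eluting at 4 min. Mean ± SD of five experiments.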

[6] = Antioxidant activity assessed as nitration product at 1:1 compound to phenol concentration
Summary of the method: (§1)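 FeCl3 used as oxidant at 10:1 and 100:1 molar ratios to test compound, with phenolic substrate at 1:1 to compound (FeCl3/compound/phenolic 10:1:1 or 100:1:1), in 50:50 v/v H2O/EtOH. Percent conversion to nitration product determined. Means of triplicate experiments.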

[7] = Antioxidant activity assessed as reduction in copper-mediated ascorbic acid oxidation preincubated for 10 mins measured for every 2 mins upto 2 hrs by UV spectrophotometry
Summary of the method: (§2)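 Test compound suspension combined with Chelex-treated water containing 2 µM Cu+. Plate pre-incubated 10 min at 37 °C, then ascorbate added (from a 2 mM stock, pH 7) to a starting 200 µM. A265 read every 2 min for 2 h at 37 °C to obtain the initial depletion rate. Ethanol vehicle served as baseline and DTPA as chelator control. Triplicate.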

[8] = Antioxidant activity assessed as reduction in copper-mediated ascorbic acid oxidation at 100 uM preincubated for 10 mins measured for every 2 mins upto 2 hrs by UV spectrophotometrya; parameters: scale not given: the % may be the effect or the level left; summary of the method: as §2
[9] = Antioxidant activity assessed as nitration product using PhOH as substrate at FeCl3 to compound to phenol concentration 10:1:1; summary of the method: as §1
[10] = Antioxidant activity assessed as nitration product using PhOH as substrate at FeCl3 to compound to phenol concentration 100:1:1; summary of the method: as §1
[11] = Antioxidant activity assessed as nitration product using PhOMe as substrate at FeCl3 to compound to phenol concentration 10:1:1; summary of the method: as §1
[12] = Antioxidant activity assessed as nitration product using PhOMe as substrate at FeCl3 to compound to phenol concentration 100:1:1; summary of the method: as §1
[13] = Antioxidant activity assessed as nitration product using HOC6H3(Me)2-(2,6) as substrate at FeCl3 to compound to phenol concentration 10:1:1; summary of the method: as §1
[14] = Antioxidant activity assessed as nitration product using HOC6H3(Me)2-(2,6) as substrate at FeCl3 to compound to phenol concentration 100:1:1; summary of the method: as §1
[15] = Antioxidant activity assessed as nitration product using MeOC6H3(Me)2-(2,6) as substrate at FeCl3 to compound to phenol concentration 10:1:1; summary of the method: as §1
[16] = Antioxidant activity assessed as nitration product using MeOC6H3(Me)2-(2,6) as substrate at FeCl3 to compound to phenol concentration 100:1:1; summary of the method: as §1
[17] = Antioxidant activity assessed as nitration product using HOC6H3(t-Bu)2-(2,6) as substrate at FeCl3 to compound to phenol concentration 10:1:1; summary of the method: as §1
[18] = Antioxidant activity assessed as nitration product using HOC6H3(t-Bu)2-(2,6) as substrate at FeCl3 to compound to phenol concentration 100:1:1; summary of the method: as §1
[19] = Antioxidant activity assessed as nitration product at 1:1 compound to salicylic acid concentration; summary of the method: as §1

Row | SMILES | Activity [1] | Activity [2] | Activity [3] | other results
1 | CC(C)=CCC/C(C)=C/CC/C(C)=C/CC[C@]1(C)CCc2c(C)c(N)c(C)c(C)c2O1 | Active | Active | Active | 
2 | Cc1cc(O)cc2c1OC(C)(CCC(=O)O)CC2 (racemic) | Active | Active | Active | 
3 | Cc1c(C)c2c(c(C)c1O)CC[C@@](C)(CCC[C@H](C)CCC[C@H](C)CCCC(C)C)O2 | Active | Active | Active | Activity [4]: 280 L/mol/s; Activity [5]: inactive
4 | Cc1c(O)cc2c(c1C)O[C@](C)(CCC[C@H](C)CCC[C@H](C)CCCC(C)C)CC2 | Active | Active | Active | Activity [6]: 13%
5 | Cc1cc(N)cc2c1O[C@](C)(CCC[C@H](C)CCC[C@H](C)CCCC(C)C)CC2 | Active | Active | Active | Activity [7]: Dose-dependent effect; Activity [8]: 44.7%
6 | Cc1c(C)c2c(c(C)c1O)CC[C@@](C)(CCCC(C)CCCC(C)CCCC(C)C(=O)O)O2 (mixture of isomers) | Active | Active | Active | 
7 | CC(C)=CCC/C(C)=C/CC/C(C)=C/CC[C@]1(C)CCc2cc(O)cc(C)c2O1 | Active | Active | Active | 
8 | CC(C)=CCC/C(C)=C/CC/C(C)=C/CC[C@]1(C)CCc2cc(O)c(C)c(C)c2O1 | Active | Active | Active | 
9 | Cc1c(C)c2c(c(C)c1O)CCC(C)(CCC(=O)O)O2 (racemic) | Active | Active | Active | 
10 | CC(C)=CCC/C(C)=C/CC/C(C)=C/CC[C@]1(C)CCc2c(C)c(O)c(C)c(C)c2O1 | Active | Active | Active | 
11 | CC(C)=CCC/C(C)=C/CC/C(C)=C/CC[C@]1(C)CCc2cc(N)c(C)c(C)c2O1 | Active | Active | Active | 
12 | Cc1cc(O)cc2c1O[C@](C)(CCC[C@H](C)CCC[C@H](C)CCCC(C)C)CC2 | Active | Active | Active | 
13 | Cc1c(N)cc2c(c1C)O[C@](C)(CCC[C@H](C)CCC[C@H](C)CCCC(C)C)CC2 | Active | Active | Active | Activity [7]: Dose-dependent effect; Activity [8]: 35%
14 | Cc1c(O)cc2c(c1C)OC(C)(C)CC2 |  |  |  | Activity [6]: 3%
15 | Cc1c(C)c2c(c(C)c1N)CC[C@@](C)(CCC[C@H](C)CCC[C@H](C)CCCC(C)C)O2 | Active | Active | Active | Activity [7]: Dose-dependent effect; Activity [4]: 4290 L/mol/s; Activity [9]: 12%; Activity [10]: 26%; Activity [11]: 0%; Activity [12]: 2%; Activity [13]: 4%; Activity [14]: 9%; Activity [15]: 0%; Activity [16]: inactive; Activity [17]: 0.2%; Activity [18]: 0.4%; Activity [8]: 19.5%; Activity [5]: Active; Activity [19]: 8%
16 | Cc1c(O)cc2c(c1C)OC(C)(CCC(=O)O)CC2 (racemic) | Active | Active | Active | 
17 | CC(C)=CCC/C(C)=C/CC/C(C)=C/CC[C@]1(C)CCc2cc(N)cc(C)c2O1 | Active | Active | Active | 
